Assay results: ChEMBL document CHEMBL1148687, “Identification of a novel 4-aminomethylpiperidine class of M3 muscarinic receptor antagonists and structural insight into their M3 selectivity” (J Med Chem, 2006)

Experiments:
Type in all cases: cell-based
[1] = target: T1, Muscarinic acetylcholine receptor M3 (Homo sapiens, UniProt P20309); test: Inhibition of [3H]NMS binding to human cloned M3 receptor expressed in CHO cells at 1 uM
Target sequence in this assay (P20309 whole entry, looked up): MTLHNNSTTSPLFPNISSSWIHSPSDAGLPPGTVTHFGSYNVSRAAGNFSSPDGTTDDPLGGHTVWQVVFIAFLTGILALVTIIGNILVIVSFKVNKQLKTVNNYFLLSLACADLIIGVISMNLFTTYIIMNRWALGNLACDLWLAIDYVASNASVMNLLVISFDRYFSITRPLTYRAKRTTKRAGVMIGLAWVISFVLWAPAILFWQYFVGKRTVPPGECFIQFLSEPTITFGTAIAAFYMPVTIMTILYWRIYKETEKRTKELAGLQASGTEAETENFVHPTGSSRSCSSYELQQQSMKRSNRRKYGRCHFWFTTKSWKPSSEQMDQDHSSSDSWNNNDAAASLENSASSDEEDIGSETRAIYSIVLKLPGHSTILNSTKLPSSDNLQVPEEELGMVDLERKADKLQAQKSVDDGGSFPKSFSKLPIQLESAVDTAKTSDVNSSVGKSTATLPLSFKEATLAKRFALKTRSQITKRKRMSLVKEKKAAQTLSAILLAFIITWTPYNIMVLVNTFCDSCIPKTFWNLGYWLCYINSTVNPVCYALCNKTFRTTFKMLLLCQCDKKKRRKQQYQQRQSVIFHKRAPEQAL

[2] = target: T2, Muscarinic acetylcholine receptor M4 (Homo sapiens, UniProt P08173); test: Inhibition of [3H]NMS binding to human cloned M4 receptor expressed in CHO cells
T2 sequence (P08173 whole entry): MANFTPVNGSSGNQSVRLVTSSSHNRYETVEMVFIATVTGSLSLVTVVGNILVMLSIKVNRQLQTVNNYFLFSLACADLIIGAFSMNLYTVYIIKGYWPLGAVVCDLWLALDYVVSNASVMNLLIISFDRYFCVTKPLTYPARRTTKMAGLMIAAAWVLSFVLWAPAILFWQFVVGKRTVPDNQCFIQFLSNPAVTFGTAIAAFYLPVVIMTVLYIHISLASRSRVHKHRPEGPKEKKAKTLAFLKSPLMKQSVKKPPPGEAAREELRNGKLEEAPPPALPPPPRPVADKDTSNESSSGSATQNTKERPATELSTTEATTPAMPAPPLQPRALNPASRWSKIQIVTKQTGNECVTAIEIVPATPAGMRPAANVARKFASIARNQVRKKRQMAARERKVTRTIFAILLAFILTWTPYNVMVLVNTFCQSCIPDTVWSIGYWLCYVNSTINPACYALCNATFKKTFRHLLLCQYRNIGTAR
Summary of the method: (§1)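 Competition against specific [3H]-NMS binding on membranes of CHO cells expressing cloned human receptor subtypes. Assay buffer 50 mM Tris-HCl, 10 mM MgCl2, 1 mM EDTA, pH 7.4, highest final concentration 10 µM.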

[3] = target: T1, Muscarinic acetylcholine receptor M3; test: Inhibition of [3H]NMS binding to human cloned M3 receptor expressed in CHO cells; summary of the method: as §1
Target sequence in this assay (P20309 whole entry): as the sequence (P20309 whole entry, looked up) above

[4] = target: T3, Muscarinic acetylcholine receptor M1 (Homo sapiens, UniProt P11229); test: Inhibition of [3H]NMS binding to human cloned M1 receptor expressed in CHO cells; summary of the method: as §1
T3 sequence (P11229 whole entry): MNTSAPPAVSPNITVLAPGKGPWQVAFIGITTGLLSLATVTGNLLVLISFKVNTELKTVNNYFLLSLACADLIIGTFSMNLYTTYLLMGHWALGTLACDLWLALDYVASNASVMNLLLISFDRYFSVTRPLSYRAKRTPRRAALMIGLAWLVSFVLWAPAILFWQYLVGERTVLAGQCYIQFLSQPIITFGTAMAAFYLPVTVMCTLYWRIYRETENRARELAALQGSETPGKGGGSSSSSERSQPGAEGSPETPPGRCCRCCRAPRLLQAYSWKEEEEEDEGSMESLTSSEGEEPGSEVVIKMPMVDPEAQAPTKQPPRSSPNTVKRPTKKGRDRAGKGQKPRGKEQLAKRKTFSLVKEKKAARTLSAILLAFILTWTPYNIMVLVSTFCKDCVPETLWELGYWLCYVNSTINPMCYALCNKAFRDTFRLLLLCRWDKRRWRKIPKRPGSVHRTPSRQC

[5] = target: T4, Muscarinic acetylcholine receptor M5 (Homo sapiens, UniProt P08912); test: Inhibition of [3H]NMS binding to human cloned M5 receptor expressed in CHO cells; summary of the method: as §1
T4 sequence (P08912 whole entry): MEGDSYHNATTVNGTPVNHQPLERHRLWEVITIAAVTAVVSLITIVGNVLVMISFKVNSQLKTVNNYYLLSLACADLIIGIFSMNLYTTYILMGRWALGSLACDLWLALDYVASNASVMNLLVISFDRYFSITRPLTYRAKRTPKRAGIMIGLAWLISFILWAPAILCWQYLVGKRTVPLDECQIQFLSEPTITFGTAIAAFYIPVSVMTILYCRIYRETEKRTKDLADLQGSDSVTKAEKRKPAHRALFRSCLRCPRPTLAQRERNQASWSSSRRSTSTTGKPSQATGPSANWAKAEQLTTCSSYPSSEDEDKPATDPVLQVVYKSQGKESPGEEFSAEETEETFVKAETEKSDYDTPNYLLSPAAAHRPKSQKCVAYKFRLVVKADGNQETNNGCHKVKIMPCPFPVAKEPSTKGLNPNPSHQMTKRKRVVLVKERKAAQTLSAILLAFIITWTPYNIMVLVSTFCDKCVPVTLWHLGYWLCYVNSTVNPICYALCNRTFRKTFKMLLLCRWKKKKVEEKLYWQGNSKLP

Row | inhibition [1] [%] | Ki [2] [nM] | Ki [3] [nM] | Ki [4] [nM] | Ki [5] [nM] | Compound
1 | 5 | – | – | – | – | NCC1CCCCN1C(=O)[C@H]1CCCN1C(=O)[C@@H]1CCCN1C(=O)CC(c1ccccc1)(c1ccccc1)c1ccccc1 (some centres undefined)
2 | – | 480 | 4.2 | 1800 | > 5100 | O=C(NCC1CCNCC1)[C@H]1CCCN1C(=O)[C@@H]1C[C@@H](O)CN1C(=O)CC(c1ccccc1)(c1ccccc1)c1ccccc1
3 | 33 | – | – | – | – | O=C(NCC1CCNC1)[C@H]1CCCN1C(=O)[C@@H]1CCCN1C(=O)CC(c1ccccc1)(c1ccccc1)c1ccccc1 (some centres undefined)
4 | – | 180 | 2.4 | 800 | > 5400 | CC(C)NC(=O)[C@H]1CCCN1C(=O)[C@@H]1C[C@@H](O)CN1C(=O)CC(c1ccc(F)cc1)(c1ccc(F)cc1)c1ccc(F)cc1
5 | 0 | – | – | – | – | NC1CCN(C(=O)[C@H]2CCCN2C(=O)[C@@H]2CCCN2C(=O)CC(c2ccccc2)(c2ccccc2)c2ccccc2)C1 (some centres undefined)
6 | 7 | – | – | – | – | NCC1CCN(C(=O)[C@H]2CCCN2C(=O)[C@@H]2CCCN2C(=O)CC(c2ccccc2)(c2ccccc2)c2ccccc2)C1 (some centres undefined)
7 | 6 | – | – | – | – | Nc1ccc(CNC(=O)[C@H]2CCCN2C(=O)[C@@H]2CCCN2C(=O)CC(c2ccccc2)(c2ccccc2)c2ccccc2)cc1
8 | – | 11 | 0.19 | 71 | 940 | O=C(NCC1CCN(CC2CCCC2)CC1)[C@H]1CCCN1C(=O)[C@@H]1C[C@@H](O)CN1C(=O)CC(c1ccc(F)cc1)(c1ccc(F)cc1)c1ccc(F)cc1
9 | 12 | – | – | – | – | O=C([C@H]1CCCN1C(=O)[C@@H]1CCCN1C(=O)CC(c1ccccc1)(c1ccccc1)c1ccccc1)N1CCNCC1
10 | 40 | – | – | – | – | N[C@@H]1CCCC[C@@H]1NC(=O)[C@H]1CCCN1C(=O)[C@@H]1CCCN1C(=O)CC(c1ccccc1)(c1ccccc1)c1ccccc1
11 | -2 | – | – | – | – | O=C([C@H]1CCCN1C(=O)[C@@H]1CCCN1C(=O)CC(c1ccccc1)(c1ccccc1)c1ccccc1)N1CCCNCC1
12 | – | 41 | 0.51 | 270 | 1600 | CN1CCC(CNC(=O)[C@H]2CCCN2C(=O)[C@@H]2C[C@@H](O)CN2C(=O)CC(c2ccc(F)cc2)(c2ccc(F)cc2)c2ccc(F)cc2)CC1
13 | 2 | – | – | – | – | NCCCNC(=O)[C@H]1CCCN1C(=O)[C@@H]1CCCN1C(=O)CC(c1ccccc1)(c1ccccc1)c1ccccc1
14 | – | 39 | 0.39 | 300 | 1700 | O=C(NC[C@@H]1CCCNC1)[C@H]1CCCN1C(=O)[C@@H]1C[C@@H](O)CN1C(=O)CC(c1ccc(F)cc1)(c1ccc(F)cc1)c1ccc(F)cc1
15 | 32 | – | – | – | – | NCC1CCCN(C(=O)[C@H]2CCCN2C(=O)[C@@H]2CCCN2C(=O)CC(c2ccccc2)(c2ccccc2)c2ccccc2)C1 (some centres undefined)
16 | – | 120 | 1.6 | 460 | 2700 | O=C(NC[C@@H]1CCCNC1)[C@H]1CCCN1C(=O)[C@@H]1C[C@@H](O)CN1C(=O)CC(c1ccc(Cl)cc1)(c1ccc(Cl)cc1)c1ccc(Cl)cc1
17 | 28 | – | – | – | – | O=C(NCC1CCCCN1)[C@H]1CCCN1C(=O)[C@@H]1CCCN1C(=O)CC(c1ccccc1)(c1ccccc1)c1ccccc1 (some centres undefined)
18 | – | 290 | 3.7 | > 2600 | > 5100 | O=C(NC[C@@H]1CCCNC1)[C@H]1CCCN1C(=O)[C@@H]1C[C@@H](O)CN1C(=O)CC(c1ccccc1)(c1ccccc1)c1ccccc1
19 | 5 | – | – | – | – | Nc1ccccc1CNC(=O)[C@H]1CCCN1C(=O)[C@@H]1CCCN1C(=O)CC(c1ccccc1)(c1ccccc1)c1ccccc1 (stereo in doubt; 45)
20 | 8 | – | – | – | – | Nc1ccc(NC(=O)[C@H]2CCCN2C(=O)[C@@H]2CCCN2C(=O)CC(c2ccccc2)(c2ccccc2)c2ccccc2)cc1
21 | – | 20 | 0.17 | 65 | 1600 | O=C(NCC1CCN(CC2CC2)CC1)[C@H]1CCCN1C(=O)[C@@H]1C[C@@H](O)CN1C(=O)CC(c1ccc(F)cc1)(c1ccc(F)cc1)c1ccc(F)cc1
22 | 4 | – | – | – | – | O=C(NC1CCNCC1)[C@H]1CCCN1C(=O)[C@@H]1CCCN1C(=O)CC(c1ccccc1)(c1ccccc1)c1ccccc1

Row | inhibition [1] [%] | Ki [2] [nM] | Ki [3] [nM] | Ki [4] [nM] | Ki [5] [nM] | Compound
23 | 82 | – | 49 | – | – | O=C(NCC1CCNCC1)[C@H]1CCCN1C(=O)[C@@H]1CCCN1C(=O)CC(c1ccccc1)(c1ccccc1)c1ccccc1
24 | 6 | – | – | – | – | Nc1cccc(CNC(=O)[C@H]2CCCN2C(=O)[C@@H]2CCCN2C(=O)CC(c2ccccc2)(c2ccccc2)c2ccccc2)c1
25 | – | 92 | 0.92 | 580 | 2800 | CCN1CCC(CNC(=O)[C@H]2CCCN2C(=O)[C@@H]2C[C@@H](O)CN2C(=O)CC(c2ccc(F)cc2)(c2ccc(F)cc2)c2ccc(F)cc2)CC1
26 | 59 | – | 170 | – | – | NC1CCCC(NC(=O)[C@H]2CCCN2C(=O)[C@@H]2CCCN2C(=O)CC(c2ccccc2)(c2ccccc2)c2ccccc2)C1 (some centres undefined)
27 | 11 | – | – | – | – | Nc1ccccc1NC(=O)[C@H]1CCCN1C(=O)[C@@H]1CCCN1C(=O)CC(c1ccccc1)(c1ccccc1)c1ccccc1
28 | 7 | – | – | – | – | O=C([C@H]1CCCN1C(=O)[C@@H]1CCCN1C(=O)CC(c1ccccc1)(c1ccccc1)c1ccccc1)N1CC2CNCC2C1 (some centres undefined)
29 | – | 29 | 0.48 | 300 | 1700 | O=C(NCCC1CCNCC1)[C@H]1CCCN1C(=O)[C@@H]1C[C@@H](O)CN1C(=O)CC(c1ccc(F)cc1)(c1ccc(F)cc1)c1ccc(F)cc1
30 | 7 | – | – | – | – | O=C([C@H]1CCCN1C(=O)[C@@H]1CCCN1C(=O)CC(c1ccccc1)(c1ccccc1)c1ccccc1)N1CCC2NCCC21 (some centres undefined)
31 | -4 | – | – | – | – | NCCNC(=O)[C@H]1CCCN1C(=O)[C@@H]1CCCN1C(=O)CC(c1ccccc1)(c1ccccc1)c1ccccc1
32 | 12 | – | – | – | – | NCc1cccc(NC(=O)[C@H]2CCCN2C(=O)[C@@H]2CCCN2C(=O)CC(c2ccccc2)(c2ccccc2)c2ccccc2)c1
33 | 91 | – | 23 | – | – | O=C(NC[C@@H]1CCCNC1)[C@H]1CCCN1C(=O)[C@@H]1CCCN1C(=O)CC(c1ccccc1)(c1ccccc1)c1ccccc1
34 | 12 | – | – | – | – | O=C([C@H]1CCCN1C(=O)[C@@H]1CCCN1C(=O)CC(c1ccccc1)(c1ccccc1)c1ccccc1)N1CCCNC1
35 | 0 | – | – | – | – | Nc1cccc(NC(=O)[C@H]2CCCN2C(=O)[C@@H]2CCCN2C(=O)CC(c2ccccc2)(c2ccccc2)c2ccccc2)c1
36 | 9 | – | – | – | – | NCc1ccc(NC(=O)[C@H]2CCCN2C(=O)[C@@H]2CCCN2C(=O)CC(c2ccccc2)(c2ccccc2)c2ccccc2)cc1
37 | 59 | – | 150 | – | – | NCC1CCN(C(=O)[C@H]2CCCN2C(=O)[C@@H]2CCCN2C(=O)CC(c2ccccc2)(c2ccccc2)c2ccccc2)CC1
38 | -7 | – | – | – | – | NC1CCC(NC(=O)[C@H]2CCCN2C(=O)[C@@H]2CCCN2C(=O)CC(c2ccccc2)(c2ccccc2)c2ccccc2)CC1 (some centres undefined)
39 | 22 | – | – | – | – | NC1CCCN(C(=O)[C@H]2CCCN2C(=O)[C@@H]2CCCN2C(=O)CC(c2ccccc2)(c2ccccc2)c2ccccc2)C1 (some centres undefined)
40 | 88 | – | 29 | – | – | O=C(NCCC1CCNCC1)[C@H]1CCCN1C(=O)[C@@H]1CCCN1C(=O)CC(c1ccccc1)(c1ccccc1)c1ccccc1
41 | 80 | – | 48 | – | – | N[C@H]1CCCC[C@@H]1NC(=O)[C@H]1CCCN1C(=O)[C@@H]1CCCN1C(=O)CC(c1ccccc1)(c1ccccc1)c1ccccc1
42 | -4 | – | – | – | – | O=C(NC1CCNC1)[C@H]1CCCN1C(=O)[C@@H]1CCCN1C(=O)CC(c1ccccc1)(c1ccccc1)c1ccccc1 (some centres undefined)
43 | 10 | – | – | – | – | Nc1ccccc1CNC(=O)[C@H]1CCCN1C(=O)[C@@H]1CCCN1C(=O)CC(c1ccccc1)(c1ccccc1)c1ccccc1 (stereo in doubt; 46)
